Assay outcomes as filed in PubChem.
CFTR F508del cor: correctors of CFTR F508del function in bronchial epithelial cells. CFBE cells, YFP halide quenching; stimulated with forskolin plus potentiator P3; % fluorescence drop versus neutral controls. activity (quench increase), % at 7.58 µM. actives 0.36% (n = 350,000). AID 720511;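 active = mean added fluorescence quench of at least 8% versus neutral control, with both replicates also reaching 8%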;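 note: cells transiently co-express mutant CFTR-F508del with the halide-sensitive YFP; corrector assay measuring rescue of mutant channel to the surface after 24 h compound exposure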
rRNA inh HTS: inhibitors of bacterial rRNA selective over humanized ribosomes; actives 1.6% (n = 350,000); E. coli WT GFP vs humanized-ribosome RFP mutants, fluorescence, 24 h; active compounds read low; DMSO median 0, no signal -100; GFP signal change (wild-type ribosome), % (test concentration not listed); AID 720706;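 active = significant combined selectivity score with lowered wild-type GFP, culture density cut under 30%, mutant RFP and density less affected; inactive = any of these conditions unmet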
SIRT5 block: inhibitors of human sirtuin-5 desuccinylase; Q9NXA8; Purified SirT5, succinyl-peptide AMC, trypsin-coupled fluorescence; inhibition, % at 15 µM; actives 1.1% (n = 330,000); AID 652115; in the data active = inhibition above about 15%
Target sequence (Q9NXA8 whole entry, looked up): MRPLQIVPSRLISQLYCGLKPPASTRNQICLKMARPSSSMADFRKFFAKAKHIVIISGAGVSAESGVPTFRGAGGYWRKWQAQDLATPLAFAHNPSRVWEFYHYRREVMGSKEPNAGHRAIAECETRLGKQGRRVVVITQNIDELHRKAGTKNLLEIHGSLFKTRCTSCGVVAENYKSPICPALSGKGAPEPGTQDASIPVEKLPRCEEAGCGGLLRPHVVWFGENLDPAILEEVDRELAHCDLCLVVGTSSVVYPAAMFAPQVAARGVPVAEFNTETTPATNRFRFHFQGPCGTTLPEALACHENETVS
S100A4 MyoIIA: S100A4-myosin IIA interaction inhibition; S100A4/TAMRA-MyoIIA peptide fluorescence polarization; P26447; inhibition, % at 10.7 µM; actives 0.14% (n = 360,000);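 active = mean inhibition of at least 70% across replicates, with every replicate also reaching that level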
Target sequence (P26447 whole entry, looked up): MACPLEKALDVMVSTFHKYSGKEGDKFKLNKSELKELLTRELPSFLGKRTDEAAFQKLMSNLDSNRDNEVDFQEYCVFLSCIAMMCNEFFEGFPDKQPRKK
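Material: S100A4 monomer (human). Medium: Calcium-containing HEPES buffer, pH 7.2. Probe or stimulus: labelled myosin peptide probe, 5 nM. Compound dosing: one concentration per compound. Timing: polarization read 5 min after assay mix addition, stable 5–60 min. Benchmarks: DMSO as neutral control, TFP as positive control.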
ERAP1 inh: ERAP1 (human) enzyme inhibition; Q9NZ08; recombinant ERAP1, Leu-AMC fluorescence, 60 min; inhibition, % at 10.7 µM; actives 0.15% (n = 340,000); AID 652197;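 active = mean replicate inhibition of at least 30%, or all replicates individually reaching that 30% level; inactive = mean below 30% and not every replicate reaching it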;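 note: 0% = neutral control wells and 100% = L-leucinethiol positive control wells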
Numbers without * were called inactive; · = no result shown. Most compounds without a hit are left out; they make up all but 3.1% or so of the library.

SMILES	CFTR F508del cor	rRNA inh HTS	SIRT5 block	S100A4 MyoIIA	ERAP1 inh
CO[C@H]1CN(C)C(=O)c2cc(NC(=O)Nc3cc(F)ccc3F)ccc2OC[C@@H](C)N(C(=O)c2cnccn2)C[C@H]1C	-1	-3	·	6	3
C[C@@H]1CN([C@H](C)CO)C(=O)c2cc(NS(=O)(=O)c3ccc(Cl)cc3)ccc2O[C@@H](C)CCCCO[C@H]1CN(C)S(=O)(=O)c1ccccc1	-4	0	19*	-56	-1
Cc1ccc(NC(=O)COC(=O)C2CC3C=CC2C3)cc1S(=O)(=O)N1CCCCC1 (stereo not given)	-1	-26*	-2	1	2
C/C(=N\NC(=O)c1ccc(O)cc1)c1cccc(NC(=O)c2ccc(Cl)cc2)c1	-1	-35*	-6	4	5
O=C(C[C@H]1CC[C@H](NS(=O)(=O)c2ccc(F)cc2)[C@@H](CO)O1)N1CCN(c2ccccc2)CC1	2	1	9	-6	2
CN(Cc1ccccc1)C(=O)c1cc2ccccc2o1	2	-8	11	5	-1
Cc1ccc(S(=O)(=O)Nc2ccc3c(c2)C(=O)N([C@H](C)CO)C[C@H](C)[C@H](CN(C)S(=O)(=O)c2ccc(Cl)cc2)OCCCC[C@H](C)O3)cc1	2	4	·	·	·
Cc1ccc(NC(=O)COc2ccccc2C#N)cc1S(=O)(=O)N1CCCCCC1	0	-25*	4	1	0
C[C@@H]1CN([C@H](C)CO)C(=O)c2cc(NS(=O)(=O)c3ccccc3)ccc2O[C@@H](C)CCCCO[C@@H]1CN(C)S(=O)(=O)c1ccc(Cl)cc1	5	-3	-1	-7	5
COC(=O)c1cccc(Nc2c3c(nc4ccccc24)CCC3)c1	3	-3	2	2	-4
CC(C)C[C@@H]1COCc2cn(nn2)CC[C@H](Cc2ccccc2)C(=O)N1	·	4	-2	13	·
C/C(=N/NC(=O)c1ccc(-c2ccccc2)cc1)c1cccc(O)c1	3	-26*	0	2	-3
Cc1ccc(C2(C)NC(=O)N(CC(=O)Nc3nc(-c4ccccn4)cs3)C2=O)cc1 (stereo not given)	10.0*	-41	-2	4	1
N#C/C(=C(/O)c1ccc(Br)s1)c1nc2ccccc2[nH]1	10.0*	1	0	1	-1
Cc1cc(C)n2nc(N)c(N=Nc3ccccc3)c2n1	-7	14	-4	-8	-1
O=C(NCc1ccccc1)C1Cc2c(-c3ccc(Cl)cc3)ccnc2O1 (stereo not given)	9.2*	-9	-4	2	0
N#C/C(=C(/O)CCl)c1nc2ccccc2[nH]1	3	-16*	0	-2	5
COc1ccc(Nc2c3c(nc4ccccc24)CCC3)c(OC)c1	4	9	-1	4	-2
CCC(=O)N(C)C[C@@H]1Oc2cc(C3=CCCCC3)ccc2S(=O)(=O)N([C@@H](C)CO)C[C@@H]1C	-1	6	·	·	·
C[C@H]1CN([C@@H](C)CO)C(=O)c2cc(-c3ccncc3)cnc2O[C@@H]1CN(C)Cc1ccc(Oc2ccccc2)cc1	-6	-11	0	1	0
Cc1ccc(S(=O)(=O)Nc2ccc3c(c2)C(=O)N([C@H](C)CO)C[C@@H](C)[C@H](CN(C)S(=O)(=O)c2cccs2)OCCCC[C@H](C)O3)cc1	2	-3	17*	-15	-1
Cc1noc(C)c1NC(=O)N(C)C[C@@H]1Oc2c(NC(=O)Nc3ccc4c(c3)OCO4)cccc2C(=O)N([C@H](C)CO)C[C@H]1C	2	0	0	-2	-4
COc1cc(Nc2c3c(nc4ccccc24)CCCC3)cc(OC)c1OC	3	5	-1	4	0
CCC(=O)Nc1ccc2c(c1)C(=O)N(C)C[C@@H](OC)[C@H](C)CN(Cc1ccccn1)[C@H](C)CO2	0	-3	-4	0	-2
C[C@H](CO)N1C[C@H](C)[C@H](CN(C)S(=O)(=O)c2ccccc2)Oc2ccc(NC(=O)Nc3ccc4c(c3)OCO4)cc2CC1=O	1	2	16*	7	2
SMILES	CFTR F508del cor	rRNA inh HTS	SIRT5 block	S100A4 MyoIIA	ERAP1 inh
COc1ccc(-c2cc(NC=O)c3ncc(-c4ccc(OC)c(OC)c4)n3c2)cc1	8.4*	3	·	-8	-4
CCC(=O)N1C[C@@H]2[C@H](c3ccccc31)[C@H](CO)N2C(=O)CC	1	4	0	56	-1
C[C@H](O)C#Cc1cnc2c(c1)C(=O)N([C@H](C)CO)C[C@H](C)[C@@H](CN(C)CC1CCCC1)O2	-1	2	21*	8	-11
C[C@H]1CN([C@@H](C)CO)C(=O)Cc2cc(NC(=O)Nc3ccc(F)cc3)ccc2O[C@H]1CN(C)C(=O)Nc1ccc2c(c1)OCO2	1	0	-8	-13	-2
Nc1ccc(N=Nc2ccc(N)cc2)cc1	-1	-25*	1	-6	5
COc1ccc(S(=O)(=O)Nc2ccc3c(c2)C(=O)N([C@@H](C)CO)C[C@@H](C)[C@H](CN(C)S(=O)(=O)c2cccs2)OCCCC[C@@H](C)O3)cc1	0	-3	16*	-47	2
CCOc1ccccc1N(C)C(=O)c1cn(CC)c(=O)c2cc(OC)c(OC)cc12	-2	4	20*	-1	8
COc1ccc(NC(=O)Nc2ccc3c(c2)C(=O)N([C@H](C)CO)C[C@@H](C)[C@H](CN(C)C)OCCCC[C@@H](C)O3)cc1	0	0	-4	-1	1
CCC(=O)N(C)C[C@@H]1Oc2cc(-c3ccncc3)ccc2S(=O)(=O)N([C@H](C)CO)C[C@@H]1C	-2	-2	-1	-1	1
CN(C)c1ccc(N=Nc2ccccc2Br)cc1	-1	-12	-2	-3	-4
O=C(/C=C/c1ccc(F)cc1)c1cc(Br)ccc1O	-3	-27	16*	-2	·
NNC(=O)c1csc(Cc2c(Cl)sc3ccc(Cl)cc23)n1	1	-31*	-1	-1	-2
CC(=O)c1ccc(Nc2c3c(nc4ccccc24)CCCC3)cc1	8	-35*	2	6	15
C[C@@H]1CN([C@H](C)CO)C(=O)Cc2cc(NC(=O)Nc3ccc(C(F)(F)F)cc3)ccc2O[C@H]1CN(C)S(=O)(=O)c1ccccc1	0	4	13	-6	-1
S=c1[nH]cnc2scc(-c3ccccc3)c12	·	-29*	0	-2	2
O=C(C[C@@H]1CC[C@H](NS(=O)(=O)c2ccc(F)cc2)[C@H](CO)O1)N1CCN(c2ccccc2)CC1	-2	0	20*	-5	1
Cc1cccc(C)c1Nc1nnc(SC/C(O)=C(\C#N)c2nc3ccccc3[nH]2)s1	1	-34*	·	-3	-3
C[C@H]1CN([C@@H](C)CO)C(=O)c2cccc(NC(=O)c3ccc(-c4nccs4)cc3)c2O[C@@H]1CN(C)Cc1ccc(C(=O)O)cc1	2	0	3	-2	0
